Experimental findings from ChEMBL document CHEMBL4819117, “Probing cytochrome P450 (CYP) bioactivation with chloromethylindoline bioprecursors derived from the duocarmycin family of compounds” (Bioorg Med Chem, 2021) are described below.

The test system of series [1] is EJ. Nature of the series: Antiproliferative activity against human EJ138 cells deficit in CYPs assessed as inhibition of cell growth after 96 hrs by MTT assay. Type of series: functional, cell-based. In short, it runs like this:
(§1)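 Cells kept as monolayers at 37 °C in 5% CO2: EJ-138 and RT112 in RPMI 1640 with 10% FBS, sodium pyruvate and 2 mM L-glutamine; CHO and CHO-1A1 in DMEM. Compounds were taken from DMSO stocks into medium over 0.001–100 μM, with final DMSO ≤0.1%. Exposure lasted 96 h, then MTT read-out. IC50 values are mean ± SD of at least three independent assays.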

Series [2] has as its system RT-112. Nature of the series: Antiproliferative activity against human RT112 cells proficient in CYP1A1 assessed as inhibition of cell growth after 96 hrs by MTT assay. The series is classed as functional, cell-based. The conditions noted are these: RT-112, 96 h. In short, it runs like this:
as §1

Series [3] has as its system CHO. Nature of the series: Antiproliferative activity against wild type chinese hamster CHO cells deficit in CYPs assessed as inhibition of cell growth after 96 hrs by MTT assay. Type of series: functional, cell-based. The conditions noted are these: Cricetulus griseus. In a few lines:
as §1

For series [4], the system named is CHO. Nature of the series: Antiproliferative activity against chinese hamster CHO cells transfected with CYP1A1 assessed as inhibition of cell growth after 96 hrs by MTT assay. The series is classed as functional, cell-based. The conditions noted are these: Cricetulus griseus. In short, it runs like this:
as §1

In series [5] the target is T1, Cytochrome P450 1A1 (Homo sapiens, UniProt P04798).
T1 sequence (P04798 whole entry): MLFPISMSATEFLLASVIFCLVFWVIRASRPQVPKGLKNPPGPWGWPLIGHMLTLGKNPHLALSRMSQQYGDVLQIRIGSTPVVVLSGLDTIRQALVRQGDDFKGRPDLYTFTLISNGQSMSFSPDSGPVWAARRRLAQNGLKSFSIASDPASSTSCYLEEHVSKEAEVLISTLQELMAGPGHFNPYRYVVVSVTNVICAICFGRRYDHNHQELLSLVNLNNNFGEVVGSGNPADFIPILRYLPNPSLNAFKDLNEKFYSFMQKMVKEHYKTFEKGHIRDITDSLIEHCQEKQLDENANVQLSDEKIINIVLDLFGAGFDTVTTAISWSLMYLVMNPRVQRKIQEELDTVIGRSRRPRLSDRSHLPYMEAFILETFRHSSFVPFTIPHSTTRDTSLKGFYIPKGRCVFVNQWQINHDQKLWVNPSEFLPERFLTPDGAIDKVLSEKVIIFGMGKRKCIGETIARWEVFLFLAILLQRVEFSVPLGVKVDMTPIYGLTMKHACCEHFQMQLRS
Briefly: Drug metabolism assessed as recombinant human CYP1A1-mediated metabolite M1 with m/z of 327.1 formation at 50 uM incubated for 1 hr in presence of reconstituted protein system by LC-MS analysis. The series is classed as ADME. The conditions noted are these: recombinant enzyme. In short, it runs like this:
(§2)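 Substrate at 50 μM with human recombinant CYP1A1 in a reconstituted system: NADPH cytochrome P450 reductase plus freshly prepared DLPC (240 μM) in 100 mM potassium phosphate, pH 7.4. Mixture pre-warmed 3 min at 37 °C, started with NADPH (final 1 mM), incubated 1 h and extracted into dichloromethane. Analysis by reverse-phase HPLC with photodiode array detection and ESI+ quadrupole MS.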

Series [6] deals with EJ. Nature of the series: Antiproliferative activity against human EJ138 cells assessed as inhibition of cell growth preincubated for 1 hr with CYP null bactosomes measured after 96 hrs by MTT assay. The series is classed as functional, cell-based. In a few lines:
(§3)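 Compound (50 μM) incubated 1 h at 37 °C with 20 pmol CYP bactosomes (CYP null, 1A1, 1A2, 1B1 or 3A4) in 2 mM NADPH, 1 mM MgCl₂, Tris-HCl pH 7.4. Metabolites were extracted with acetonitrile, centrifuged, and the supernatant dried and taken up in DMSO. EJ138 cells were exposed 96 h and growth read by MTT assay.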

Series [7] deals with EJ. Briefly: Antiproliferative activity against human EJ138 cells assessed as inhibition of cell growth preincubated for 1 hr with human CYP1A1 expressing bactosomes measured after 96 hrs by MTT assay. The series is classed as functional, cell-based. In a few lines:
as §3

Series [8] deals with EJ. Briefly: Antiproliferative activity against human EJ138 cells assessed as inhibition of cell growth preincubated for 1 hr with human CYP1A2 expressing bactosomes measured after 96 hrs by MTT assay. Type of series: functional, cell-based. In a few lines: as §3
Series [9] has as its system EJ. Briefly: Antiproliferative activity against human EJ138 cells assessed as inhibition of cell growth preincubated for 1 hr with human CYP1B1 expressing bactosomes measured after 96 hrs by MTT assay. The series is classed as functional, cell-based. In a few lines:
as §3

Series [10] concerns EJ. Nature of the series: Antiproliferative activity against human EJ138 cells assessed as inhibition of cell growth preincubated for 1 hr with human CYP3A4 expressing bactosomes measured after 96 hrs by MTT assay. Type of series: functional, cell-based. In short, it runs like this:
as §3

Series [11] concerns EJ. Nature of the series: Potentiation factor, ratio of IC50 for antiproliferative activity against human EJ138 cells preincubated for 1 hr with CYP null bactosomes to IC50 for antiproliferative activity against human EJ138 cells preincubated for 1 hr with human CYP1A1 expressing bactosomes. Type of series: functional. In short, it runs like this:
(§4)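 Potentiation factor = IC₅₀ in EJ138 given control (CYP null) bactosome extract ÷ IC₅₀ with the named CYP isoform extract. Extracts came from 1 h, 37 °C incubations of 50 μM compound with 20 pmol bactosomes plus 2 mM NADPH, 1 mM MgCl₂, Tris-HCl pH 7.4. Cells were exposed 96 h and read by MTT.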

Series [12] has as its system EJ. Nature of the series: Potentiation factor, ratio of IC50 for antiproliferative activity against human EJ138 cells preincubated for 1 hr with CYP null bactosomes to IC50 for antiproliferative activity against human EJ138 cells preincubated for 1 hr with human CYP1A2 expressing bactosomes. The series is classed as functional. In a few lines:
as §4

For series [13], the system named is EJ. Nature of the series: Potentiation factor, ratio of IC50 for antiproliferative activity against human EJ138 cells preincubated for 1 hr with CYP null bactosomes to IC50 for antiproliferative activity against human EJ138 cells preincubated for 1 hr with human CYP1B1 expressing bactosomes. Type of series: functional. In a few lines: as §4
The subject of series [14] is EJ. Nature of the series: Potentiation factor, ratio of IC50 for antiproliferative activity against human EJ138 cells preincubated for 1 hr with CYP null bactosomes to IC50 for antiproliferative activity against human EJ138 cells preincubated for 1 hr with human CYP3A4 expressing bactosomes. Type of series: functional. In short, it runs like this:
as §4

Series [15] concerns the target T1, Cytochrome P450 1A1. Nature of the series: Drug metabolism assessed as recombinant human CYP1A1-mediated metabolite M1 with m/z of 375.1 formation at 50 uM incubated for 1 hr in presence of reconstituted protein system by LC-MS analysis. Type of series: ADME. The conditions noted are these: recombinant enzyme. In a few lines: as §2
The target of series [16] is T1, Cytochrome P450 1A1. Briefly: Drug metabolism assessed as recombinant human CYP1A1-mediated metabolite M2 with m/z of 345.1 formation at 50 uM incubated for 1 hr in presence of reconstituted protein system by LC-MS analysis. Type of series: ADME. The conditions noted are these: recombinant enzyme. In short, it runs like this:
as §2

Series [17] has as its target T1, Cytochrome P450 1A1. Nature of the series: Drug metabolism assessed as recombinant human CYP1A1-mediated metabolite M3 with m/z of 373.1 formation at 50 uM incubated for 1 hr in presence of reconstituted protein system by LC-MS analysis. Type of series: ADME. The conditions noted are these: recombinant enzyme. In a few lines:
as §2

The target in series [18] is T1, Cytochrome P450 1A1. Briefly: Drug metabolism assessed as recombinant human CYP1A1-mediated metabolite M4 with m/z of 391.1 formation at 50 uM incubated for 1 hr in presence of reconstituted protein system by LC-MS analysis. Type of series: ADME. Conditions: recombinant enzyme. In short, it runs like this:
as §2

Some results are limits rather than exact numbers.

For the compound `CC(C)(C)OC(=O)N1CC(CCl)c2ccccc21` (stereo not given), the IC50 in series [1], in series [2], in series [3] and in series [4] was more than 25 µM each time.

For the compound `CC(C)(C)OC(=O)N1CC(CCl)c2ccc(O)cc21` (stereo not given), the IC50 worked out at 8.1 µM in series [1], 11.1 µM in series [2], 7.3 µM in series [3] and 6.5 µM in [4].

With `COc1ccc2[nH]c(C(=O)N3CC(CCl)c4ccc(O)cc43)cc2c1` (stereo not given), the IC50 in series [1] was determined as 0.038 µM; in series [2] it was 0.055 µM; in series [3], 0.03 µM; in series [4], 0.035 µM. For the same compound, the Drug metabolism entry in series [5] was “Metabolite_Detected”.

On to `COc1ccc2[nH]c(C(=O)N3CC(CCl)c4cc(F)ccc43)cc2c1` (stereo not given), for which the IC50 in series [1] was found to be 18.6 µM; in series [2], 5.04 µM; in series [3] it was 14.8 µM; in series [4], 6.2 µM; in series [6] it was 15.8 µM; in series [7] it was 3.1 µM. For the same compound, the IC50 in [8] is 5.11 µM; in [9], 11.9 µM; in series [10], 16.8 µM. Also, the “Ratio IC50” value was determined as 5.1 in [11], 3.1 in series [12], 1.3 in [13] and 0.9 in series [14]. In addition, the Drug metabolism entry in [15], in [16], in [17] and in series [18] was “Metabolite_Detected” each time.
